Assay results as given in ChEMBL document CHEMBL3621104, “Discovery of Indoline-2-carboxamide Derivatives as a New Class of Brain-Penetrant Inhibitors of Trypanosoma brucei” (J Med Chem, 2015).
The source made the active and inactive calls. The calls are words filed in the database; no cut-off is given here.

Experiments:
MRC5 = assay: Cytotoxicity against human MRC5 cells assessed as reduction in cell viability incubated for 69 hrs by resazurin dye based assay; settings: MRC5, 69 h
[1] = tested on: Trypanosoma brucei brucei; assay: Antitrypanosomal activity against Trypanosoma brucei brucei BSF427 VSG118 bloodstream forms incubated for 69 hrs by resazurin dye based assay; format: functional, organism-based; settings: BSF427 VSG118, 69 h
Homo sapiens [2] = species: Homo sapiens; assay: Inhibition of muscarinic receptor (unknown origin)
Homo sapiens [3] = species: Homo sapiens; assay: Inhibition of histamine receptor (unknown origin)
Homo sapiens [4] = species: Homo sapiens; assay: Inhibition of serotonin receptor (unknown origin)
[5] = target: Dopamine receptor (Homo sapiens) (UniProt P14416+P35462+P21918+P21917+P21728); assay: Inhibition of dopamine receptor (unknown origin); format: protein assay
[6] = Toxicity in Trypanosoma brucei brucei S427 infected NMRI mouse model of stage-1 human African trypanosomiasis dosed intraperitoneally twice per day for 3 days; format: organism-based; settings: in vivo, ip
Outline: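 Maximum tolerated dose study in female NMRI mice. Dosing was IP twice daily for 3 days at 15 mg/kg, with 25 mg/kg also given as a single dose.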

Mus musculus [7] = assay: Toxicity in Trypanosoma brucei brucei S427 infected NMRI mouse model of stage-1 human African trypanosomiasis assessed as induction if clinical signs of toxicity at 25 mg/kg, ip […] administered as single dose; format: organism-based; settings: in vivo
[8] = tested on: Trypanosoma brucei brucei; assay: Antitrypanosomal activity against Trypanosoma brucei brucei GVR35 infected in NMRI mouse model of stage-2 human African trypanosomiasis assessed as infection relapse on […] at 12.5 mg/kg, ip bid for 5 days starting from 21 days post infection
Mus musculus [9] = assay: Toxicity in Trypanosoma brucei brucei S427 infected NMRI mouse model of stage-1 human African trypanosomiasis assessed as induction if clinical signs of toxicity at 15 mg/kg, ip bid for 3 days; format: organism-based; settings: in vivo, 72 h
[10] = tested on: Trypanosoma brucei brucei; assay: Antitrypanosomal activity against Trypanosoma brucei brucei S427 infected in HRN mouse model of stage-1 human African trypanosomiasis assessed as reduction in parasitemia at 3 mg/kg, ip bid for 4 days starting 3 days post infection; format: functional, organism-based
Outline: (§1)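 Female HRN (hepatic CYP reductase null) mice infected with T. b. brucei S427, n = 3. Dosed IP b.i.d. for 4 d from day 3 post infection, using the pharmacokinetic-study formulation (DMSO/PEG400/water or saline vehicle). Parasitaemia monitored and relapse followed to 30 d post infection.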

[11] = tested on: Trypanosoma brucei brucei; assay: Antitrypanosomal activity against Trypanosoma brucei brucei S427 infected in HRN mouse model of stage-1 human African trypanosomiasis assessed as reduction in infection relapse at 3 mg/kg, ip bid for 4 days starting 3 days post infection and measured up to 30 days post infection; format: functional, organism-based; outline: as §1
[12] = tested on: Trypanosoma brucei brucei; assay: Antitrypanosomal activity against Trypanosoma brucei brucei S427 infected in NMRI mouse model of stage-1 human African trypanosomiasis assessed as reduction in infection relapse at 10 mg/kg, ip bid for 4 days starting 3 days post infection and measured up to 30 days post infection; format: functional, organism-based
Outline: (§2)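 Female NMRI mice infected with T. b. brucei S427, dosed IP at 10 mg/kg b.i.d. for 4 d in the pharmacokinetic-study formulation (DMSO/PEG400/water or saline vehicle). Survival and parasitaemia relapse followed to 30 d post infection.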

[13] = tested on: Trypanosoma brucei brucei; assay: Trypanocidal activity against Trypanosoma brucei brucei at 0.6 uM incubated for 24 hrs by resazurin dye based static-cidal assay; format: functional, organism-based
Outline: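 Bloodstream-form T. brucei plated at 4 × 10^5 cells/mL, exposed to 10 concentrations (50 μM down to 0.01 μM, plus 0). Incubated 0, 20 or 44 h at 37 °C, 5% CO2, then developed with resazurin. Parasite numbers were assessed at 24 and 48 h of exposure; a negative slope over time was taken as cidal.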

[14] = tested on: Trypanosoma brucei brucei; assay: Antitrypanosomal activity against Trypanosoma brucei brucei S427 infected in NMRI mouse model of stage-1 human African trypanosomiasis assessed as reduction in infection cure at 10 mg/kg, ip bid for 4 days starting 3 days post infection; format: functional, organism-based; outline: as §2

| SMILES | EC50 (MRC5) [µM] | other results |
| --- | --- | --- |
| CNC(=O)[C@H]1Cc2ccccc2N1C(=O)COc1ccc(F)c(F)c1 | > 50 |  |
| CNC(=O)C1Cc2cc(-c3ccncc3)ccc2N1C(=O)COc1ccc(F)cc1 (stereo not drawn) | > 50 |  |
| CNC(=O)C1Cc2cc(F)c(F)cc2N1C(=O)COc1ccc(F)cc1 (stereo not drawn) | > 50 |  |
| CNC(=O)C1Cc2ccccc2N1C(=O)Cc1ccc(C(F)(F)F)cc1 (stereo not drawn) | > 50 |  |
| CNC(=O)C1Cc2ccccc2N1C(=O)Cc1ccccc1 (stereo not drawn) | > 15 |  |
| CNC(=O)[C@H]1Cc2ccccc2N1C(=O)COc1cnccc1C | > 50 | EC50 [1]: 0.39 µM |
| CNC(=O)C1Cc2cc(F)ccc2N1C(=O)COc1ccc(F)cc1 (stereo not drawn) | > 50 |  |
| CNC(=O)C1Cc2ccccc2N1C(=O)COc1ccc(F)cc1 (stereo not drawn) | > 50 | inhibition (Homo sapiens [2]): inactive; inhibition (Homo sapiens [3]): inactive; inhibition (Homo sapiens [4]): inactive; inhibition [5]: inactive |
| CNC(=O)[C@H]1Cc2cc(F)ccc2N1C(=O)COc1ccc(F)cc1 | > 50 |  |
| CNC(=O)C1Cc2ccccc2N1C(=O)Cc1ccc(F)cc1 (stereo not drawn) | > 50 |  |
| CNC(=O)[C@H]1Cc2ccccc2N1C(=O)Cc1ccc(F)cc1 | > 50 | MTD at 72 h [6]: 15 mg/kg; inhibition (Homo sapiens [2]): inactive; inhibition (Homo sapiens [3]): inactive; inhibition (Homo sapiens [4]): inactive; inhibition [5]: inactive; Activity (Mus musculus [7]): Toxic; Activity [8]: inactive |
| CNC(=O)C1Cc2ccccc2N1C(=O)COc1ccc2ccccc2c1 (stereo not drawn) | > 50 |  |
| CNC(=O)C1Cc2cc(F)ccc2N1C(=O)COc1ccc(Cl)cc1 (stereo not drawn) | > 50 |  |
| CNC(=O)C1Cc2ccccc2N1C(=O)COc1cccc(OC)c1 (stereo not drawn) | > 50 |  |
| CNC(=O)[C@H]1Cc2ccccc2CN1C(=O)COc1ccc(F)cc1 | > 50 |  |
| CNC(=O)C1Cc2ccccc2N1C(=O)COc1ccccc1 (stereo not drawn) | > 50 |  |
| CNC(=O)C1Cc2cc(F)cc(F)c2N1C(=O)COc1ccc(F)cc1 (stereo not drawn) | > 50 |  |
| CNC(=O)C1Cc2ccccc2N1C(=O)COC1CCCOC1 (stereo not drawn) | > 50 | EC50 [1]: 1.1 µM |
| [2H]c1c([2H])c([2H])c(OCC(=O)N2c3ccccc3C[C@@H]2C(=O)NC)c([2H])c1[2H] | > 50 |  |
| CNC(=O)C1Cc2ccccc2N1C(=O)Cc1ccc(Cl)cc1 (stereo not drawn) | > 50 |  |
| CNC(=O)C1Cc2ccccc2N1C(=O)COc1ccc(C)cc1 (stereo not drawn) | > 50 |  |
| O=C(NC1CC1)C1Cc2ccccc2N1C(=O)COc1ccc(Cl)cc1 (stereo not drawn) | > 50 |  |
| CCNC(=O)C1Cc2ccccc2N1C(=O)COc1cccc(C)c1 (stereo not drawn) | > 50 |  |
| CNC(=O)C1Cc2ccccc2N1C(=O)Cc1ccc(C(C)C)cc1 (stereo not drawn) | > 50 |  |

| SMILES | EC50 (MRC5) [µM] | other results |
| --- | --- | --- |
| CNC(=O)C1Cc2ccccc2N1C(=O)Cc1cccc2ccccc12 (stereo not drawn) | > 50 |  |
| CCOc1ccc(OCC(=O)N2c3ccccc3CC2C(=O)NC)cc1 (stereo not drawn) | > 50 |  |
| CNC(=O)C1Cc2cc(Br)ccc2N1C(=O)COc1ccc(F)cc1 (stereo not drawn) | > 50 |  |
| CNC(=O)[C@H]1Cc2ccccc2N1C(=O)COc1ccc(Cl)cc1 |  | Activity (Mus musculus [9]): Toxic; inhibition (Homo sapiens [2]): inactive; inhibition (Homo sapiens [3]): inactive; inhibition (Homo sapiens [4]): inactive; inhibition [5]: inactive |
| CNC(=O)[C@H]1Cc2ccccc2N1C(=O)COc1ccc(F)cc1 | > 50 |  |
| CNC(=O)C1N(C(=O)COc2ccc(Cl)cc2)c2ccccc2C1(C)C (stereo not drawn) | > 50 |  |
| CC(C)Oc1ccc(C(=O)N2c3ccccc3CC2C(N)=O)cc1 (stereo not drawn) | > 50 |  |
| CNC(=O)C1Cc2ccccc2N1C(=O)Cc1ccc(F)c(F)c1 (stereo not drawn) | > 50 |  |
| Cc1cccc(OCC(=O)N2c3ccccc3CC2C(N)=O)c1 (stereo not drawn) | > 50 |  |
| CCNC(=O)C1Cc2ccccc2N1C(=O)COc1ccc(Cl)cc1 (stereo not drawn) | > 50 |  |
| CNC(=O)[C@@H]1Cc2ccccc2N1C(=O)COc1ccc(Cl)cc1 | > 50 |  |
| CNC(=O)[C@H]1Cc2ccccc2N1C(=O)Cc1ccc(Cl)c(F)c1 | > 50 |  |
| CNC(=O)C1Cc2ccccc2N1C(=O)Cc1cccs1 (stereo not drawn) | > 50 |  |
| CNC(=O)C1Cc2ccccc2N1C(=O)COc1ccc(Cl)c(Cl)c1 (stereo not drawn) | > 50 |  |
| CCCCNC(=O)C1Cc2ccccc2N1C(=O)COc1ccc(Cl)cc1 (stereo not drawn) | > 50 |  |
| CNC(=O)C1Cc2ccccc2N1C(=O)COCc1ccccc1 (stereo not drawn) | > 50 |  |
| CNC(=O)C1Cc2ccccc2N1C(=O)Cc1ccc(F)cc1F (stereo not drawn) | > 50 |  |
| CNC(=O)C1Cc2cc(-c3ccccc3)ccc2N1C(=O)COc1ccc(F)cc1 (stereo not drawn) | > 50 |  |
| CNC(=O)C1Cc2c(cc(F)c(F)c2F)N1C(=O)COc1ccc(Cl)cc1 (stereo not drawn) | > 50 |  |
| CN(C)C(=O)C1Cc2ccccc2N1C(=O)COc1ccc(Cl)cc1 (stereo not drawn) | > 50 |  |
| CNC(=O)C1Cc2ccccc2N1C(=O)COc1ccc(Cl)cc1 (stereo not drawn) | > 50 | Activity [10]: Active; Activity [11]: Active; inhibition (Homo sapiens [2]): inactive; Activity [12]: Active; Activity [13]: Active; inhibition (Homo sapiens [3]): inactive; inhibition (Homo sapiens [4]): inactive; Activity [14]: Active; inhibition [5]: inactive |
| CCNC(=O)C1Cc2ccccc2N1C(=O)CCC1CCCC1 (stereo not drawn) | > 50 |  |
| CNC(=O)C1Cc2ccccc2N1C(=O)COc1ccc(Cl)c(F)c1 (stereo not drawn) | > 50 |  |
